Measured values reported in ChEMBL document CHEMBL1133454, “Structure-activity studies of reduced-size gonadotropin-releasing hormone agonists derived from the sequence of an endothelin antagonist” (J Med Chem, 2000).
Square brackets hold non-standard residues; d marks the D form. Peptide text beside a SMILES is read from it. * marks the point of attachment. X1 = CC(C)C[C@@H](C(=O)*)N1C(=O)N[C@H](Cc2c[nH]c3ccccc23)C1=O

These compounds were tested against T1, Endothelin receptor (Rattus norvegicus, UniProt P26684+P21451) (assay: Inhibition constant for the displacement of specific binding of [125I]-ET (Kd=2 nM) bound to rat pituitary membrane).
T1 sequence (P26684 whole entry): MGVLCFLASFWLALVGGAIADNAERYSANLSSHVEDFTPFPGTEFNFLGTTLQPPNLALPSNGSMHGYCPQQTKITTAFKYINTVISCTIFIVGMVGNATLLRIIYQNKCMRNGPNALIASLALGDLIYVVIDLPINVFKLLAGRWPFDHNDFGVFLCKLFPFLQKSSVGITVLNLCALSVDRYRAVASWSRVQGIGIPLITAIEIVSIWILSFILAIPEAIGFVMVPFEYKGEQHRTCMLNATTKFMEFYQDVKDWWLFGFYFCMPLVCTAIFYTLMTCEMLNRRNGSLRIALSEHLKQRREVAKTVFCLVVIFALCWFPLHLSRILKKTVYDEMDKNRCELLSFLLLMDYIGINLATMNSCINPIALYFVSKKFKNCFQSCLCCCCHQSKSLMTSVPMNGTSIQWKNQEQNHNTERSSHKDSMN
T1 sequence (P21451 whole entry): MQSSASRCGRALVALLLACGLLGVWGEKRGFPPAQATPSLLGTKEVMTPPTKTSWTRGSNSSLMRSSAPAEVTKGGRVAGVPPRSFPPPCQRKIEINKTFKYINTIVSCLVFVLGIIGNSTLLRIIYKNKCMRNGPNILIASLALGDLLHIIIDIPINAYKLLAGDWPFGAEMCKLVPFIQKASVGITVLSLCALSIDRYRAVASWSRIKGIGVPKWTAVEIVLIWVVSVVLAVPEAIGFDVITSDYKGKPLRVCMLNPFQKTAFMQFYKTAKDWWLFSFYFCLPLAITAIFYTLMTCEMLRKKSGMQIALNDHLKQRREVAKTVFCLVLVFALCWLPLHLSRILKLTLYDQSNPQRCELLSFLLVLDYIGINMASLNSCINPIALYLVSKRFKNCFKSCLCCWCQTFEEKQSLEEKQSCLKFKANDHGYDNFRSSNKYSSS
Assay type: tissue-based, Pituitary gland; call rule not given here

Ki | SMILES
55000 nM | CC[C@H](C)[C@H](NC(=O)[C@H](CC(=O)O)NC(=O)[C@H](CC(C)C)NC(=O)[C@H](N)Cc1c[nH]c2ccccc12)C(=O)N[C@H](C(=O)N[C@@H](Cc1c[nH]c2ccccc12)C(=O)O)[C@@H](C)CC
6000 nM | CC[C@H](C)[C@H](NC(=O)[C@H](CC(=O)O)NC(=O)[C@H](CC(C)C)N1C(=O)N[C@H](Cc2c[nH]c3ccccc23)C1=O)C(=O)N[C@H](C(=O)N[C@@H](Cc1c[nH]c2ccccc12)C(=O)O)[C@@H](C)CC (X1-DIIW-OH)

The compounds below were run against T2, Gonadotropin-releasing hormone receptor (Rattus norvegicus, UniProt P30969) (assay: Inhibition constant for the displacement of specific binding of [125I][D-Lys6]-GnRH (Kd=177 pM) bound to rat pituitary membranes).
T2 sequence (P30969 whole entry): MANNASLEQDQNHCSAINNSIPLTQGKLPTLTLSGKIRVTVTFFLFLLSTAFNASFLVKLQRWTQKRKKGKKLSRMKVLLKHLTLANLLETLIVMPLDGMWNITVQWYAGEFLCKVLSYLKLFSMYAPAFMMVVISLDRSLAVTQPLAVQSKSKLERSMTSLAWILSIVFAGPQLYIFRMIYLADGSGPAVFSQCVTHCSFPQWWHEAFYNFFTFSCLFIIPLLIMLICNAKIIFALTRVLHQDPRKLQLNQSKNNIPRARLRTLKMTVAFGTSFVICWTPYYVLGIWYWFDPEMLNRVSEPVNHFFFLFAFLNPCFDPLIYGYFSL
Assay type: cell membranes, Membrane
Method in brief: (§1)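 Membranes from proestrous Wistar-derived rat pituitaries (25 μg protein/tube) incubated 90 min at 4 °C with 23.5 pM 125I-[D-Lys6]GnRH plus increasing unlabeled peptide (up to 10 μM, DMSO ≤1%) in 10 mM Tris-HCl/0.1% BSA. Filtration on GF/C, gamma counting. Nonspecific binding from 1 μM [D-Lys6]GnRH. Ki fitted from displacement curves; two experiments in triplicate, mean ± SEM.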

SMILES | Ki
CC[C@H](C)[C@H](N)C(=O)N[C@H](C(=O)N[C@@H](Cc1c[nH]c2ccccc12)C(=O)N[C@H](Cc1c[nH]cn1)C(=O)N[C@@H](CC(C)C)C(=O)N[C@@H](CC(=O)O)C(=O)O)[C@@H](C)CC | 500 nM
CC[C@H](C)[C@H](N)C(=O)N[C@H](C(=O)N[C@@H](Cc1c[nH]c2ccccc12)C(=O)N[C@H](Cc1c[nH]c2ccccc12)C(=O)N[C@@H](CC(C)C)C(=O)N[C@@H](CC(=O)O)C(=O)O)[C@@H](C)CC | 700 nM
CC[C@H](C)[C@H](NC(=O)[C@H](CCCNC(=N)N)NC(=O)[C@H](CC(C)C)NC(=O)[C@@H](Cc1c[nH]c2ccccc12)NC(C)=O)C(=O)N[C@H](C(=O)N[C@@H](Cc1c[nH]c2ccccc12)C(=O)O)[C@@H](C)CC | 2000 nM
CC[C@H](C)[C@@H]1NC(=O)CSC[C@@H](C(=O)O)NC(=O)[C@H](CC(C)C)NC(=O)[C@@H](Cc2c[nH]c3ccccc23)NC(=O)[C@H](Cc2c[nH]c3ccccc23)NC(=O)[C@H]([C@@H](C)CC)NC1=O | 320 nM
CC[C@H](C)[C@H](NC(=O)[C@H](CC(=O)O)NC(=O)[C@H](CC(C)C)NC(=O)[C@@H](Cc1c[nH]c2ccccc12)NC(C)=O)C(=O)N[C@H](C(=O)N[C@@H](Cc1c[nH]c2ccccc12)C(=O)O)[C@@H](C)CC (Ac-[dW]LDIIW-OH) | 1900 nM

The remaining lines, values ahead:

Ki | SMILES
4000 nM | CC[C@H](C)[C@H](N)C(=O)N[C@H](C(=O)N[C@@H](Cc1c[nH]c2ccccc12)C(=O)N[C@@H](Cc1c[nH]c2ccccc12)C(=O)N[C@@H](CC(C)C)C(=O)N[C@@H](CC(=O)O)C(=O)O)[C@@H](C)CC
> 10000 nM | CC[C@H](C)[C@H](N)C(=O)N[C@H](C(=O)N[C@@H](Cc1c[nH]c2ccccc12)C(=O)N[C@H](C)C(=O)N[C@@H](CC(C)C)C(=O)N[C@@H](CC(=O)O)C(=O)O)[C@@H](C)CC
8000 nM | CC[C@H](C)[C@H](N)C(=O)N[C@H](C(=O)N[C@@H](Cc1c[nH]c2ccccc12)C(=O)N[C@H](Cc1ccccc1)C(=O)N[C@@H](CC(C)C)C(=O)N[C@@H](CC(=O)O)C(=O)O)[C@@H](C)CC
700 nM | CC[C@H](C)[C@@H]1NC(=O)[C@H](CC(=O)O)NC(=O)[C@H](CC(C)C)NC(=O)[C@@H](Cc2c[nH]c3ccccc23)NC(=O)[C@H](Cc2c[nH]c3ccccc23)NC(=O)[C@H]([C@@H](C)CC)NC1=O
8000 nM | CC[C@H](C)[C@H](NC(=O)[C@H](CC(=O)O)NC(=O)[C@H](CC(C)C)NC(=O)[C@H](N)Cc1c[nH]c2ccccc12)C(=O)N[C@H](C(=O)N[C@@H](Cc1c[nH]c2ccccc12)C(=O)O)[C@@H](C)CC
230 nM | CC[C@H](C)[C@H](NC(=O)[C@H](CC(=O)O)NC(=O)[C@H](CC(C)C)N1C(=O)N[C@H](Cc2c[nH]c3ccccc23)C1=O)C(=O)N[C@H](C(=O)N[C@@H](Cc1c[nH]c2ccccc12)C(=O)O)[C@@H](C)CC (X1-DIIW-OH)

Each compound was assayed against T2, Gonadotropin-releasing hormone receptor (assay: Inhibition constant for the displacement of specific binding of [125I][D-Lys6]-GnRH (Kd=177 pM) bound to rat pituitary membranes; No significant binding at 10 uM).
Assay type: cell membranes, Membrane
Method in brief: as §1

Ki | SMILES
Not Active | CC[C@H](C)[C@H](N)C(=O)N[C@H](C(=O)N[C@@H](Cc1ccccc1)C(=O)N[C@H](Cc1c[nH]c2ccccc12)C(=O)N[C@@H](CC(C)C)C(=O)N[C@@H](CC(=O)O)C(=O)O)[C@@H](C)CC
Not Active | CC[C@H](C)[C@H](N)C(=O)N[C@H](C(=O)N[C@@H](Cc1c[nH]cn1)C(=O)N[C@H](Cc1c[nH]c2ccccc12)C(=O)N[C@@H](CC(C)C)C(=O)N[C@@H](CC(=O)O)C(=O)O)[C@@H](C)CC
